# Compound activity from PubChem.
# Sampled rows, rich in hits. Any-hit rate of the full collection: about 0.58%.
# V1aR counter: activates human V1a receptor in oxytocin agonist counter-screen | CHO-V1R cells, Fluo-8 calcium fluorescence, agonist mode; 0% DMSO, 100% 3 nM vasopressin | activation, % at 3 µM | 0.25% of 320,000 active | AID 2797;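 active = activation above the mean activation of all tested compounds plus 3 SD, per screening run, cut at about 20% in these data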;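 note: signal is peak over basal fluorescence ratio across a 100 second FLIPR read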
# Target sequence (P37288 whole entry, looked up): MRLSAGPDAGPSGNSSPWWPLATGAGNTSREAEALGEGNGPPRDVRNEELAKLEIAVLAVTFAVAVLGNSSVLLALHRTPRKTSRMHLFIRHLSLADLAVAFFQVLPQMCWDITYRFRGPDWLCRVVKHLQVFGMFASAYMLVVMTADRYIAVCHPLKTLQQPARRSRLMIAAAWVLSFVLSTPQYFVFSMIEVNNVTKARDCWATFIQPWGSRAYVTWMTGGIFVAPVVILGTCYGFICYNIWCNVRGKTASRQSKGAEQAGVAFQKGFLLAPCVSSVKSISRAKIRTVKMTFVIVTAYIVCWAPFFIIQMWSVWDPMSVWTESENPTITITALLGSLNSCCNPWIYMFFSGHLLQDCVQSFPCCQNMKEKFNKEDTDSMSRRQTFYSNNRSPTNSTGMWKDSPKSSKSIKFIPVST
# OXTR potentiator: human OXTR potentiation; CHO-OTR cells, Fluo-8 calcium fluorescence, potentiator mode; 0% = oxytocin EC15, 100% = EC100; P30559; AID 2445; 0.061% of 320,000 active; activation, % at 3 µM;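 active = activation above that plate's cutoff, the mean activation of tested compounds plus 3 SD, cut at about 6.6% in these data, passing the limit was not always enough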;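 note: 100% uses oxytocin at 75 nM as the full agonist control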
#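 System: human OTR in CHO cells; Also added: sub-maximal oxytocin, roughly EC15; Timing: compound 6 min at room temperature before oxytocin, 100 s read; Technique: Fluo-8 intracellular calcium fluorescence, ex 470-495, em 515-575 nm; Controls: oxytocin EC15 low and EC100 high; Replication: singlicate.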
# OXTR agonist: activates the human oxytocin receptor. P30559. CHO-OTR cells, Fluo-8 calcium fluorescence; normalized: DMSO 0%, oxytocin 100%. activation, % at 3 µM. 0.32% of 320,000 active. AID 2435;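 active = activation above the mean of all tested compounds plus 3 SD, cutoff set per screening run, cut at about 20% in these data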;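 note: peak over basal fluorescence ratio from a 100 s FLIPR kinetic read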
# TRPN1 ag: activates the zebrafish TRPN1 channel. HEK293 zebrafish TRPN1-YFP, Fluo-8 calcium fluorescence; 100% = response to 87 µM carbachol. activation, % at 3 µM. 0.18% of 220,000 active. AID 1424;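 active = activation above its plate's cutoff, the mean activation of test wells on that plate plus 3 SD, cut at about 19% in these data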;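 note: 0% = DMSO alone and 100% = 87 µM carbachol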
#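 Control set: carbachol 87 µM as high control, DMSO as low control; system: HEK293 stable line with zebrafish TRPN1-YFP; read-out: % activation versus carbachol response; detection: intracellular calcium fluorescence with Fluo-8; doses: single test compound dose, 3 µM nominal, 0.3% DMSO; schedule: dye 1 h 37 °C plus 30 min RT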
# TRPML3 agonist: human mucolipin-3 channel agonism; Q8TDD5; HEK293 TRPML3-YFP, Fluo-8 calcium fluorescence; 100% = the carbachol control signal; activation, % at 3 µM; 0.29% of 220,000 active; AID 1448;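 active = activation above its plate's cutoff, the mean activation of the plate's test wells plus 3 SD, cut at about 12% in these data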;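 note: 0% = DMSO only wells and 100% = carbachol wells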
#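 Test system: HEK293 cells stably carrying human TRPML3-YFP; Doses: single dose, 3 µM final nominal compound, 0.3% DMSO final; Schedule: dye loading 1 h 37 °C then 30 min ambient, 125 s read; Technique: Fluo-8 calcium fluorescence; Benchmarks: high control carbachol 87 µM, low control DMSO.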
# OXTR agonist cf: confirmation of human oxytocin receptor agonists | shares compounds with OXTR agonist | activation, % at 3 µM | 20% of 390 active | CHO-OTR cells, Fluo-8 calcium fluorescence, agonist;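 active = mean activation above about 20% derived from the earlier single-dose screen, limit read from the data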;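 note: peak over minimum fluorescence ratio per well during a 100 second FLIPR read; 0% = DMSO alone and 100% = oxytocin high control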
# V1aR counter 3x: counter-screen for oxytocin receptor agonists: V1a receptor agonists. CHO-V1R cells, Fluo-8 calcium fluorescence, agonist. activation, % at 3 µM. 10% of 390 active. shares compounds with OXTR agonist. AID 434991;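 active = mean activation over triplicate exceeds the hit threshold set in the earlier primary screen, cut at about 20% in these data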;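 note: peak over basal fluorescence ratio within a 100 second read; 0% = DMSO alone and 100% = 3 nM vasopressin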
# * hit, by the source's call; nt = no result shown.
SMILES,V1aR counter,OXTR potentiator,OXTR agonist,TRPN1 ag,TRPML3 agonist,OXTR agonist cf,V1aR counter 3x
CCOC(=O)C1=C(C)NC(=O)C(C(N)=O)C1c1ccccc1 (stereo not drawn),0.5,-9.8,-0.1,1.0,0.4,nt,nt
CN(c1ccccc1)c1ccc(/C=C/[N+](=O)[O-])cc1,15.2,-11.7,28.8*,16.5,10.1,25.6*,32.4*
Cn1c(=O)c(C(=O)NNC(=O)c2ccccc2F)c(O)c2ccccc21,5.6,-10.8,20.5*,nt,nt,11.7,9.7
O=c1cc(Nc2ccc3c(c2)OCCO3)[nH]c(=O)n1C1CCCCC1,3.4,-10.7,4.3,2.3,1.5,nt,nt
CN1C(=O)Cc2cc(S(=O)(=O)Nc3ccc(N4CCOCC4)cc3)ccc21,0.1,-3.7,0.2,nt,nt,nt,nt
Cc1ccc2c(c1)SC1=NC(c3ccccc3)(C(F)(F)F)NC(=O)N12 (stereo not drawn),-0.3,1.2,0.1,2.1,0.8,nt,nt
Cc1cc2c(c(=O)n1Cc1ccc3c(c1)OCO3)C(c1cccnc1)C(C#N)=C(N)O2 (stereo not drawn),-0.6,-7.6,-0.2,1.0,-0.3,nt,nt
O=C(Nc1nc(-c2nc3ccccc3s2)cs1)c1ccc(S(=O)(=O)N2CCOCC2)cc1,16.1,-15.3,21.3*,0.8,-0.1,6.3,7.9
CC(Oc1cccc(Cl)c1)C(=O)Nc1ccc(S(=O)(=O)NC2=NCCCCC2)cc1 (stereo not drawn),9.7,-16.1,14.1,nt,nt,nt,nt
CN1CCN(S(=O)(=O)c2ccc(N(C)Cc3ccc(C(F)(F)F)cc3)c([N+](=O)[O-])c2)CC1,15.9,-11.8,20.3*,nt,nt,10.5,6.3
CCOC(=O)Cc1csc(SCC(=O)N2CCN(c3ccccc3)CC2)n1,-0.1,0.7,-0.2,nt,nt,nt,nt
COc1ccc2c(c1OC)C(=O)N(c1ccc(C)cc1)C2,-1.3,-9.6,-1.6,-2.7,-1.2,nt,nt
CCn1c(=O)c(C(=O)NNC(=O)c2ccccc2Cl)c(O)c2ccccc21,40.8*,-15.1,22.1*,nt,nt,nt,nt
COC(=O)c1sc(NC(=S)NC(=O)c2ccccc2C)nc1C,9.9,-26.2,28.2*,0.0,0.3,32.6*,39.0*
CCS(=O)(=O)N1CCC(C(=O)N2CCOCC2)CC1,0.7,0.9,-0.1,1.5,0.5,nt,nt
O=C1CSC(c2ccccn2)N1c1ccc(Br)cc1 (stereo not drawn),0.0,0.8,-0.1,0.4,0.3,nt,nt
Cc1ccc(N2C(=O)c3ccccc3C2C(=O)c2ccc(C)c(C)c2O)cc1 (stereo not drawn),-0.7,3.0,-3.7,-2.6,0.1,nt,nt
COc1cc(/C=C2\SC(=S)N(NC(=O)c3cccnc3)C2=O)ccc1O,14.2,-6.8,10.7,10.4,7.1,nt,nt
CC(=O)Nc1sc2c(c1CN1CCN(c3ccccn3)CC1)CCCC2,-0.5,-2.8,0.2,-0.5,-0.9,nt,nt
COCCn1c(=NC(=O)CSCC(=O)N2CCOCC2)sc2cc(C)ccc21,-0.5,-5.4,-0.9,nt,nt,nt,nt
CCOc1ccc(/C=C2\SC(=S)NC2=O)cc1OC,1.0,-4.7,-0.8,1.1,1.3,nt,nt
CCOC(=O)c1ccc(NC(=S)N2CCSC2c2ccc(OC)cc2)cc1 (stereo not drawn),17.8,-20.9,32.1*,4.6,1.8,36.9*,30.7*
Brc1ccc(CN2CCN(Cc3c[nH]c4ccccc34)CC2)cc1,6.7,-18.4,19.9*,nt,nt,8.2,4.0
O=C(Oc1ccc(-c2nnco2)cc1)c1ccc(Br)o1,1.0,0.7,0.6,nt,nt,nt,nt
O=C(O)COCC(=O)Nc1ccc(-n2cnnn2)cc1,0.7,-1.6,0.4,0.4,0.6,nt,nt
SMILES,V1aR counter,OXTR potentiator,OXTR agonist,TRPN1 ag,TRPML3 agonist,OXTR agonist cf,V1aR counter 3x
O=C(OC(C(=O)NCc1ccccc1)c1ccccc1F)c1ccco1 (stereo not drawn),0.2,-0.9,-1.4,nt,nt,nt,nt
O=C(COC(=O)c1cc(S(=O)(=O)N2CCCC2)ccc1O)Nc1ccc(S(=O)(=O)N2CCOCC2)cc1,0.6,-8.8,-0.2,0.4,0.7,nt,nt
CCC1(c2ccc(F)cc2)NC(=O)N(CC(=O)Nc2ccc(N3CCCCC3)cc2)C1=O (stereo not drawn),15.4,-17.5,27.2*,nt,nt,16.1,14.1
Cc1ccc(OC(=O)c2ccc(Br)o2)cc1,15.3,-16.8,26.8*,-1.5,-0.5,1.7,9.1
CCOC(=O)c1c(C)[nH]c(C(=O)Nc2cc(OCC)c(N3CCOCC3)cc2OCC)c1C,1.2,-6.1,-0.6,nt,nt,nt,nt
Cc1ccccc1COC(=O)CCCC1=NS(=O)(=O)c2ccccc2N1,17.1,-14.9,23.6*,nt,nt,17.0,14.2
Cc1ccc(NC(=S)NC(=O)c2ccc(-c3ccc(Cl)cc3)o2)c(O)c1,1.2,-0.9,0.4,-0.7,0.1,nt,nt
Cn1cccc1P(=O)(c1cccn1C)c1cccn1C,0.1,-13.1,30.8*,0.0,-0.5,0.5,0.5
COc1cccc(N2CCN(C(=O)CCNS(=O)(=O)c3ccc4c(c3)c(=O)n(C)c(=O)n4C)CC2)c1,-0.6,-15.6,-2.2,-1.8,-0.2,nt,nt
CC(C)Cn1c(N)c(C(=O)COC(=O)c2ccc3c(c2)OCCO3)c(=O)n(C)c1=O,13.2,-23.5,19.8*,6.2,0.6,8.7,8.9
COc1cc(S(=O)(=O)N2CCN(C)CC2)ccc1Cl,1.2,4.5,0.0,-0.5,0.1,nt,nt
COc1ccc(NS(=O)(=O)c2ccc(C(=O)N3CCN(c4ccc(F)cc4)CC3)cc2)cc1,15.6,-14.0,21.8*,nt,nt,16.4,14.5
COC(=O)c1cccc(NC(=S)NCc2ccc(Cl)cc2)c1,19.8,-13.3,20.7*,15.2,9.4,14.5,11.2
CCOC(=O)CC(N)c1cccc([N+](=O)[O-])c1 (stereo not drawn),1.5,6.4,0.1,0.0,0.9,nt,nt
CN(C)Cc1c(O)ccc2oc(Cc3ccccc3)cc12,13.8,-18.7,23.4*,2.2,2.1,0.9,1.4
Cc1ccc(S(=O)(=O)N2CCCC(C(=O)N(Cc3cccs3)C3CC3)C2)cc1 (stereo not drawn),5.4,-20.2,3.7,0.2,-0.1,nt,nt
Oc1ccc(Cl)cc1CNCc1ccc(Cl)nc1,15.8,-2.3,20.1*,nt,nt,20.6*,13.1
O=C(Nc1ccc([N+](=O)[O-])cc1Cl)c1cc(Cl)ccc1O,13.2,-18.3,20.6*,nt,nt,15.3,12.5
CC1CN(c2ccc([N+](=O)[O-])c(NCCOc3ccccc3)c2)CC(C)N1 (stereo not drawn),7.2,-15.2,24.2*,nt,nt,3.6,3.7
CCc1ccc(Nc2cc(=O)n(C3CCCCC3)c(=O)[nH]2)cc1,17.1,-16.0,24.7*,8.1,7.1,33.2*,29.7*
COc1ccc(CC(=O)OCC(=O)c2ccc(F)cc2)cc1,-0.4,-3.7,-1.9,nt,nt,nt,nt
Cc1nn(C(C)C(=O)Nc2ccccc2Cl)c(=O)c2nn(-c3ccccc3)c(C)c12 (stereo not drawn),0.7,-0.1,-0.7,nt,nt,nt,nt
